For series [1] the following is noted: six clinical pharmacology studies; cited from earlier work.
The conditions of series [2]: patients; cited from earlier work.
The conditions of series [3]: ref summary of product characteristics of olaparib; cited from earlier work.
A further series in a line: Effect of food: fed. It counts as in vivo, healthy Chinese male subjects. The conditions noted are these: 150 mg; P < 0.05.
The format of series [4] is in vivo, healthy Chinese male subjects. As to conditions: male, human, plasma, po, 150 mg. Put shortly:
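Two-sequence (TR/RT), two-period randomised crossover in 44 healthy males (18–50 y, BMI 19–26 kg/m2, ≥50 kg) with a 7-day washout. Each period: single oral 150 mg tablet (test or reference) under fasting, with fasting kept ≥4 h post-dose. Plasma spun at 1700 g, 10 min, 2–8°C, stored at −80°C. Assay: protein precipitation, HPLC-MS/MS, positive ion mode, calibration 10.0–5000 ng/mL.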

For series [5] the following is noted: previous studies; cited from earlier work.
The conditions of series [6]: FDA Adverse Event Reporting System, cited from earlier work.
For series [7] the following is noted: Chinese patients, cited from earlier work.
Series [8] in a line: Safety monitoring over Part A, Part B and Part C. It counts as in vivo. As to conditions: healthy Chinese male subjects, single dose 100 mg or 150 mg. Put shortly: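 Single oral dose in a randomized two-sequence (TR/RT) crossover, two periods, 7-day washout. Part A: 100 mg fasting (n = 14). Part B: 150 mg fasting (n = 44). Part C: 150 mg after a high-fat breakfast (n = 44). TEAEs, both subject-reported and investigator-observed including lab values, were collected throughout and graded by CTCAE 5.0. Monitoring covered physical exams, vital signs, laboratory tests, 12-lead ECG and CT scans.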

The conditions of series [9]: Japanese patients, 300 mg single dosing; cited from earlier work.

Molecules are shown by their SMILES. Like-named read-outs stand apart in the source and are kept apart here.

For the molecule `O=C(c1cc(Cc2n[nH]c(=O)c3ccccc23)ccc1F)N1CCn2nc(C(F)(F)F)nc2C1` [fluzoparib], the “tolerability in healthy individuals” value in series [1] is “well tolerated”.

For `O=C(c1cc(Cc2n[nH]c(=O)c3ccccc23)ccc1F)N1CCN(C(=O)C2CC2)CC1` [olaparib], in [2], the “first nausea, time after treatment initiation” value is not above 1 month; the “first vomiting, time after treatment initiation” value is not above 2 months; the “median time to first occurrence of anemia” value is recorded as “approximately 4 weeks”. Moreover, in series [3], the “Tmax delayed by high-fat, high-calorie meal” value is given as 2.5 h and the “mean AUC increased by high-fat, high-calorie meal” value is “approximately 8%”. Besides, the “difference in Tmax, fed vs fasting state” value in “Effect of food: fed” is “significantly prolonged”. In series [4], the Tmax is 1.5 h and the half-life was 5.94 h. Also, the “inter-individual variation in the AUC” value in series [5] was 55–57%. The “adverse events received related to olaparib” value in series [6] (2008 through first quarter of 2023) is 10,957. Besides, in series [6], the “adverse events connected to genotoxicity” value is on record as “no adverse events”. Further, in series [7] (100 mg single dosing), the “arithmetic mean t1/2” value is recorded as 7.17 h and the “median Tmax” value is given as 1.95 h. Further, the “arithmetic mean t1/2” value in series [7] (300 mg single dosing) was 6.52 h. The tolerability entry in [8] is recorded as “well tolerated”. For the same molecule, in [9], the “arithmetic mean t1/2” value is 9.43 h and the “median Tmax” value is recorded as 1.98 h.

(Values after paper PMC11624666 (Drug Design, Development and Therapy, 2024).)
